# SR-BI DiI-HDL act – activators of SR-BI mediated DiI-HDL uptake, primary screen, ldlA[mSR-BI] CHO cells, DiI fluorescence; 3 h; 100 = double the neutral-control signal; activation, % at 12.5 µM; 320,000 compounds, 0.096% hits; AID 504775, 2011;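 active means mean replicate activation of at least 60% and every replicate at or above 60%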;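 further: 0% = median plate neutral-control signal and 100% = twice that signal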
#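 Assay system: CHO ldlA[mSR-BI] cells, LDL receptor-null, SR-BI overexpressing; medium: Ham's F12 with 0.5% BSA, HEPES 25 mM, pH 7.4; also added: DiI-HDL 10 µg/mL; timing: 3 h uptake period with compound, 37 °C; signal: DiI fluorescence, bottom read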
# CR mimetic SO – reduction of superoxide in aged yeast, primary screen, HTS | S. cerevisiae aged cells, superoxide DHE fluorescence; stronger effect = lower value | superoxide response (% of plate mean), % at 10 µM | 330,000 compounds, 0.18% hits | AID 2690, 2010;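 active means superoxide response under a set limit, about three screen SD below normal, cut at about 65% in these data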;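 further: yeast aged for seven days with compound at 30 °C before DHE staining; 100% = average MFI of all compound-treated wells on the plate with controls excluded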
# Lipid droplet – inhibitors of hepatocyte lipid droplet formation, primary screen, imaging, high-throughput imaging, BODIPY stain; AML12 mouse hepatocytes, oleate lipid droplets; inhibition, % at 6.5 µM; 240,000 compounds, 0.4% hits;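 active means lipid droplet intensity inhibited by at least 50%, with more than 500 cells counted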
#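 material = mouse AML12 hepatocyte cell line, fixed after treatment | also added = 100 µM oleic acid challenge | doses = compound at 6.5 µM only | schedule = overnight exposure | technique = Image-based BODIPY and DAPI two-channel analysis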
# SMARCA2 activ – SMARCA2 (BRM) function activators, primary screen, cell-based, luminescence, high throughput | MG213 cells, MMTV-luciferase reporter, dexamethasone, overnight | 370,000 compounds, 1% hits | AID 652017, 2013 | activation, % at 9.1 µM; in the data active means activation above about 7.8%;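 further: 0% = vehicle wells and 100% = reference activator wells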
# AHR act – AHR activators, primary screen, cell-based, luminescence, luciferase reporter, human | Aryl hydrocarbon receptor (Homo sapiens), P35869 | AHR-responsive luciferase reporter cells | activation, % at 5 µM | 320,000 compounds, 2.5% hits | AID 2796, 2010; in the data active means activation above about 47%;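 further: 0% = vehicle wells and 100% = reference agonist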
# SR-BI DiI inh – inhibitors of SR-BI mediated HDL lipid uptake, primary screen, ldlA[mSR-BI] cells, fluorescence, single point | Scavenger receptor class B member 1 (Mus musculus), Q61009 | ldlA[mSR-BI] CHO cells, DiI-HDL uptake fluorescence, 3 h | inhibition, % at 12.5 µM | 320,000 compounds, 0.96% hits | AID 488896, 2010;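 active means mean replicate inhibition of at least 70% and a set share of replicates each scoring 70 or more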;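 further: 0% = median of neutral control wells and 100% = median of positive control wells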
# Target sequence (Q61009 whole entry, looked up): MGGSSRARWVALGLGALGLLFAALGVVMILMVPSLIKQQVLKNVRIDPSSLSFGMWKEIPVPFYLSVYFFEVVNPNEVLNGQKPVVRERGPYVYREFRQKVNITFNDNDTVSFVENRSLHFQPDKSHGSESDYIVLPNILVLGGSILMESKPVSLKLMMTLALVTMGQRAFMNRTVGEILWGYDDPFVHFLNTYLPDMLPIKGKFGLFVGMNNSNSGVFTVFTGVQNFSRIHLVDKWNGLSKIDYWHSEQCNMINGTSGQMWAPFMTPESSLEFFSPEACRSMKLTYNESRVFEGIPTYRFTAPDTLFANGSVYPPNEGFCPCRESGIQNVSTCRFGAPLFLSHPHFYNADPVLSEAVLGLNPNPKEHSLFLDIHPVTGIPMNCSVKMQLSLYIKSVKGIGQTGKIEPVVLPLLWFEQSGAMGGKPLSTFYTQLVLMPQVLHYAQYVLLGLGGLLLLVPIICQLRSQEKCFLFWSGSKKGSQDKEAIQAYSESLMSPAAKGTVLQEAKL
# AHR act cf – AHR activators, confirmation, cell-based, luminescence, luciferase reporter, human. shares compounds with AHR act. human cells, AHR-responsive luciferase reporter. activation, % at 9 µM. 2,300 compounds, 87% hits. AID 2845, 2010; in the data active means activation above about 49%;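 further: HepG2 hepatoma cells carrying a DRE-driven firefly luciferase reporter; 0% = vehicle wells and 100% = reference agonist wells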
# PXR counter – human PXR activators, counter-screen for AHR activator project, cell-based, luciferase luminescence | 2,300 compounds, 88% hits | shares compounds with AHR act | AID 434939, 2010 | cell-based PXR reporter | activation, % at 11.6 µM; in the data active means activation above about 11%;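 further: human hepatoma DPX-2 cells expressing full-length human PXR; 0% = DMSO and 100% = reference agonist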
# Numbers without * were called inactive; nt = no result shown. An excerpt weighted towards active compounds, which were near 4.3% of everything screened.
SMILES,SR-BI DiI-HDL act,CR mimetic SO,Lipid droplet,SMARCA2 activ,AHR act,SR-BI DiI inh,AHR act cf,PXR counter
Clc1ccccc1N1CCN(C2=Nc3ccccc3Sc3ccccc32)CC1,nt,nt,nt,-3.0,nt,nt,nt,nt
O=S(=O)(Cc1ccccc1)N1CCCc2ccccc21,-8.0,112.2,-13.7,-2.0,124.6*,8.0,113.9*,80.1*
O=C(Nc1ccccc1)c1cc([N+](=O)[O-])ccc1NCc1cccnc1,-4.0,83.5,6.0,0.6,83.2*,4.0,104.4*,41.4*
COC(=O)C1CN(Cc2ccc(F)cc2)CCS(=O)(=O)N1Cc1ccc(C)cc1 (stereo unspecified),nt,nt,nt,-2.1,nt,nt,nt,nt
Cc1cccc(-c2nnc3n2N=C(c2ccccc2)CS3)c1,-39.3,115.2,nt,-3.0,4.5,39.3,nt,nt
CN(C)C(=O)CCc1ccc2c3c([nH]c2c1)[C@]1(CCC2CCCC2)[C@@H](C(=O)N2CCOCC2)C[C@H](CC(=O)NCc2cccc(C(F)(F)F)c2)C(=O)N1CC3,35.1,107.1,nt,-3.8,nt,-35.1,nt,nt
COCCNC(=O)c1noc2c1CCc1cc(OC)ccc1-2,7.8,114.8,-14.6,1.7,0.5,-7.8,nt,nt
O=C1C(Cl)=C(NCC2CCCO2)C(=O)N1CCc1ccccc1 (stereo unspecified),36.6,117.0,-8.6,4.1,92.4*,-36.6,90.8*,65.3*
CCCC#Cc1ccc(CC[C@H]2O[C@H]3CC[C@H](CO)O[C@H]3C[C@H]2NC(=O)CN2CCOCC2)cc1,nt,nt,nt,1.8,nt,nt,nt,nt
CC(=O)N1CCN(c2ccc(N3CCN(Cc4ccccc4)[C@H](C)C3)c(C)c2)[C@H](C)C1,nt,nt,nt,-4.0,nt,nt,nt,nt
O=C(CN1CCCCC1)Nc1nnc(-c2ccccc2)s1,-30.4,92.2,nt,1.9,109.2*,30.4,132.2*,26.9*
CCC(=O)Nc1cccc(-c2csc(-c3ccccc3)n2)c1,54.4,101.1,-22.9,-3.6,105.5*,-54.4,84.5*,20.6*
c1ccc(Nc2nnc(-c3ccc4c(c3)OCO4)o2)cc1,nt,nt,nt,4.1,nt,nt,nt,nt
O=C(NCc1ccccc1)[C@H]1CCCN1C(=O)[C@H]1CCCN1C(=O)c1ccccc1C(F)(F)F,nt,nt,nt,-6.0,nt,nt,nt,nt
O=C(c1ccc(-c2nc3ccccc3s2)o1)N1CCN(c2ccccc2O)CC1,-13.5,102.1,-3.9,-0.3,89.2*,13.5,85.3*,37.4*
Cc1ccc(NC(=O)Cn2cc(C(=O)C3CC3)c3ccccc32)c(C)c1,nt,103.2,17.4,2.5,-1.2,nt,nt,nt
COc1cc(-c2nn3c(C4CCCCC4)nnc3s2)cc(OC)c1OC,5.4,102.8,nt,-1.0,6.3,-5.4,nt,nt
O=C(NCCCc1ccccc1)OC1CC2CC1[C@H]1CCCCN1C2 (stereo partly specified),nt,nt,nt,-1.3,nt,nt,nt,nt
COc1ccccc1-c1nc(-c2ccccn2)no1,-4.8,101.8,nt,4.1,112.9*,4.8,118.2*,6.2
O=C(Nc1cccc(Cl)c1)c1ccc(=O)[nH]n1,-5.9,104.7,nt,3.3,148.2*,5.9,103.8*,nt
Cc1ccc(C)c(Nc2nc(-c3cccnc3)cs2)c1,0.4,99.5,6.1,1.1,82.2*,-0.4,90.2*,26.2*
COCc1cc(=O)[nH]c(Nc2nc3ccccc3o2)n1,-7.3,98.5,nt,2.6,130.1*,12.7,73.8*,19.3*
COc1cc(-c2nc(-c3ccccc3)c(-c3ccc(F)cc3)[nH]2)cc2c1OCO2,-84.7,85.9,-12.5,-1.2,116.5*,84.7*,84.1*,65.6*
Cc1sc(NC(=O)C2=COCCO2)nc1-c1ccc(Br)cc1,-54.9,98.3,nt,0.4,98.7*,54.9,94.4*,33.6*
Cc1ccccc1N(C)C(=O)Cn1nnc(-c2ccccc2F)n1,nt,nt,nt,-5.7,nt,nt,nt,nt
SMILES,SR-BI DiI-HDL act,CR mimetic SO,Lipid droplet,SMARCA2 activ,AHR act,SR-BI DiI inh,AHR act cf,PXR counter
NS(=O)(=O)c1ccc(NC(=O)COC(=O)C2CCCCC2)cc1,5.1,89.8,3.5,1.4,0.0,-5.1,nt,nt
COc1cc2[nH]c(-c3cccc(F)c3)cc(=O)c2cc1OC,12.7,101.5,11.5,0.3,91.0*,-12.7,53.9*,nt
C=CCNc1nc(N)c([N+](=O)[O-])c(Nc2cccc(Cl)c2)n1,-25.1,110.9,28.8,0.4,89.5*,25.1,132.4*,13.2*
CC(=O)Nc1sc2c(c1-c1nc3ccccc3s1)CCN(C(C)C)C2,-37.5,98.0,-35.1,nt,172.0*,37.5,69.7*,nt
O=C(Nc1ccccc1)c1cc([N+](=O)[O-])ccc1Cl,-42.0,92.4,14.6,-2.5,88.2*,42.0,95.4*,13.9*
CCCC[C@H]1C2CC(OC(=O)Nc3cc(C)cc(C)c3)C(C2)[C@H]2CCCCN21 (stereo partly specified),nt,nt,nt,-4.6,nt,nt,nt,nt
Clc1ccc(-c2cc3ccccc3[nH]2)cc1,-44.1,91.2,nt,2.3,91.2*,44.1,42.6,7.9
CC(C)Oc1nc(-c2ccc(Cl)cc2)nc2ccccc12,-32.9,98.3,-0.6,-0.3,16.1,32.9,nt,nt
Cc1ccc(/C=N/NC(=O)c2csc(C)c2)o1,10.9,83.2,-3.7,3.3,19.9,-10.9,nt,nt
CSc1nsc(SCC(=O)Nc2nc3ccccc3s2)n1,-7.4,107.6,14.4,1.6,79.7*,7.4,52.5*,13.0*
COc1ccc(-c2cc(=O)[nH]c(=S)[nH]2)cc1,26.1,100.2,-11.9,0.0,2.2,-26.1,nt,nt
C/C(=N/NC(=O)c1ccc(O)cc1)c1cccc([N+](=O)[O-])c1,14.6,105.2,1.4,7.3,2.1,-14.6,nt,nt
COc1ccc2c(c1OC)C(=O)N(c1nccs1)C2,-8.9,113.0,nt,3.5,81.6*,8.9,148.5*,17.0*
O=C(NC(=S)NCCc1ccccn1)c1ccccc1,-1.2,104.1,-20.0,3.9,99.9*,1.2,62.3*,12.2*
COC(=O)[C@]12C[C@H](CC(=O)N3CCSCC3)C(=O)N(Cc3ccccc3)C1=C[C@H](C(C)C)O[C@@H]2C1CC1,nt,nt,nt,-3.0,nt,nt,nt,nt
COC(=O)[C@]12C[C@H](CC(=O)NCCC(C)C)C(=O)N(Cc3ccc(Cl)cc3Cl)C1=C[C@H](C1CCCC1)O[C@@H]2C,nt,nt,nt,-2.8,nt,nt,nt,nt
Cc1cc(C)c2[nH]c(O)c(N=NC3=NC(=O)CS3)c2c1,nt,95.6,17.0,-1.2,95.0*,nt,118.3*,15.8*
COc1ccc(S(=O)(=O)NNC(=O)c2cc3c4ccccc4n(C)c3s2)cc1,0.8,96.9,nt,0.6,110.1*,-0.8,98.4*,245.8*
O=S1(=O)c2ccc(N3CCSCC3)cc2Oc2ccccc2CN1Cc1cn(Cc2ccc(C(F)(F)F)cc2)nn1,nt,nt,nt,-2.0,nt,nt,nt,nt

# Assay outcomes as filed in PubChem.
